Compounds with a hit are over-represented: about 2% of the library has one in this group of screens.
ASAP1 GAP inh = blocks human ASAP1-stimulated Arf1 GTP hydrolysis | Q9ULH1 | inhibition, % at 16.5 µM | GDP FP detection | AID 624377 | 360,000 compounds, 0.19% hits; in the data active = inhibition above about 25%;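 also: 0% = vehicle with enzyme and substrate and 100% = no enzyme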
MBD2 DNA inh = MBD2-methylated oligo binding inhibition; AID 686964; 370,000 compounds, 0.31% hits; inhibition, % at 4.4 µM; TR-FRET, MBD2 binding to methylated oligonucleotide; Q9UBB5; in the data active = inhibition above about 13%
UHRF1 MBD2 ctr = UHRF1 methyl-DNA binding inhibition | Q96T88 | UHRF1 binding to methylated oligo, TR-FRET | inhibition, % at 4.4 µM | 370,000 compounds, 0.75% hits; in the data active = inhibition above about 21%;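 also: UHRF1 SRA domain binding a hemimethylated CpG hairpin DNA probe; 0% = median of test compound wells and 100% = reference inhibitor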
TDP2 inh = blocks human TDP2 phosphodiesterase activity; O95551; recombinant TDP2, T5PNP hydrolysis, p-nitrophenol absorbance 415 nm; inhibition, % at 12.8 µM; 370,000 compounds, 0.34% hits;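 active = inhibition above the mean of all tested compounds plus 3 SD, set per campaign, cut at about 25% in these data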;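 also: 0% = DMSO with enzyme and 100% = buffer with substrate but no TDP2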
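Evaluation: % inhibition relative to enzyme-containing and enzyme-free wells. Material: recombinant human TDP2. Benchmarks: enzyme-free and DMSO wells. Timing: enzyme reaction with compound for 2 h at 37 °C. Compound dosing: 12.8 µM only. Measured by: p-Nitrophenol epi absorbance. Reagent: T5PNP substrate at 5 mM, a TopII-DNA adduct mimic. Replication: single well per compound.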
LEDGF integ inh = blocks HIV-1 LEDGF/p75-dependent DNA integration; TR-FRET IN-LEDGF/p75 DNA integration, Eu/Cy5; inhibition, % at 3.7 µM; 370,000 compounds, 0.64% hits;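 active = inhibition above the screen-wide mean plus 3 SD, cut at about 13% in these data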;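 also: signal is the Cy5 over europium emission ratio at 671 and 618 nm; 0% = plate median of compound wells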
ARFGAP1 inh = rat ARFGAP1 inhibition | Q62848 | Arfgap1-stimulated ARF1 GTP hydrolysis, GDP FP detection | inhibition, % at 16.5 µM | 360,000 compounds, 0.26% hits | AID 651572;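 active = inhibition above a per-plate limit, mean inhibition of low control wells plus 3 SD, cut at about 25% in these data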;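 also: 0% = DMSO wells with enzyme and 100% = wells lacking Arfgap1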
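material = rat Arfgap1 catalytic domain, aa 1-136 | also added = human ARF1(Δ1-17)-GTP substrate | compound dosing = one concentration, 16.5 µM, DMSO 1.26% | times = GTP hydrolysis reaction 2 h at 25 °C | measured by = FP, GDP Alexa 633 tracer displaced from anti-GDP antibody, 620/688 nm | evaluation = percent inhibition of Arfgap1-stimulated GTP hydrolysis | replication = single well per compound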
IN multimer act = activates HIV-1 integrase multimerization in LEDGF counter-screen | shares compounds with LEDGF integ inh | TR-FRET HIV-1 integrase multimerization, biochemical | activation, % at 7.7 µM | 2,000 compounds, 17% hits | AID 1053131; in the data active = activation above about 8.9%
TR-FRET interf = counter-screen for LEDGF/p75 integration inhibitors: TR-FRET optical interference. shares compounds with LEDGF integ inh. TR-FRET optical interference counterscreen, HIV-1 IN multimerization. inhibition, % at 7.7 µM. 2,000 tested, under 10 active. AID 1053135;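 active = inhibition above the mean over all tested compounds plus 3 SD, which no compound reached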;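 also: 0% = integrase with antibodies and DMSO and 100% = antibodies without integrase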
LEDGF integ conf = LEDGF/p75-dependent HIV-1 integration inhibition, confirmation. inhibition, % at 3.7 µM. shares compounds with LEDGF integ inh. TR-FRET LEDGF/p75-dependent HIV-1 integration, biochemical. AID 1053136. 2,000 compounds, 36% hits; in the data active = inhibition above about 14%
An asterisk follows results filed as active; x = no result shown.

SMILES	ASAP1 GAP inh	MBD2 DNA inh	UHRF1 MBD2 ctr	TDP2 inh	LEDGF integ inh	ARFGAP1 inh	IN multimer act	TR-FRET interf	LEDGF integ conf
COc1cc(OC)c2c(c1O)OC(c1ccccc1)CC2=O (centres undefined)	5	6	-1	-1	28*	-11	35*	-126	32*
N#CCSc1ccccc1NC(=O)COc1ccc(-c2nnco2)cc1	3	3	0	-1	14*	3	-2	8	-5
Cc1nnc(SCC(=O)Nc2ccc(Cl)cn2)n1Cc1ccccc1	-2	-1	-1	1	16*	-1	0	-1	0
COc1ccc2[nH]c3c(c2c1)CCN[C@]31C(=O)N(c2ccccc2)c2ccccc21	x	-3	-1	-1	-2	x	x	x	x
C=CCN1C(=O)[C@@H](CC(=O)NCCCOCCCC)[C@]2(C(=O)OC)CCCCC=C12	x	2	1	5	1	x	x	x	x
COC(=O)[C@]12CCCCC=C1N(Cc1ccco1)C(=O)[C@H](CC(=O)NCC13CC4CC(CC(C4)C1)C3)C2	2	-2	1	-3	28*	-7	0	1	-7
O=C(OCCN1CCN(C2CN(Cc3cn(Cc4cccc(F)c4)nn3)S(=O)(=O)C2)CC1)c1cc2ccccc2o1 (centres undefined)	x	0	12	0	-1	x	x	x	x
Fc1ccccc1Cn1ccc2ccc(-c3ccc4ccn(Cc5ccccc5)c4c3)cc21	x	-4	0	9	-2	x	x	x	x
